Measurements: ChEMBL document CHEMBL4765325, “Discovery of dihydropyrrolidones as novel inhibitors against influenza A virus” (Eur J Med Chem, 2020)
The source made the active and inactive calls. The calls are words filed in the database; no cut-off is given here.

What was measured:
[1] = tested on: Influenza A virus; experiment: Antiviral activity against Influenza A virus (A/Puerto Rico/8/34(H1N1)) infected in human A549 cells assessed as reduction in viral replication by measuring HA mRNA expression at 5 to 40 uM incubated for 24 hrs by qRT-PCR analysis; format: functional, organism-based; conditions: A/Puerto Rico/8/1934(H1N1), dose 5-40 µM
[2] = tested on: MDCK; experiment: Upregulation of MxA in dog MDCK cells infected with Influenza A virus (A/Puerto Rico/8/34(H1N1)) at 40 uM incubated for 24 hrs by qRT-PCR analysis; format: functional, cell-based; conditions: Canis lupus familiaris
Summary of the method: (§1)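 Virus-infected MDCK cells were treated with compound for 24 h. Expression of each gene was then measured by qRT-PCR using gene-specific primers, against an untreated control group.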

[3] = tested on: Influenza A virus; experiment: Antiviral activity against Influenza A virus (A/Puerto Rico/8/34(H1N1)) infected in human A549 cells assessed as reduction in viral replication by measuring NP expression at 40 uM measured upto 10 hrs by qRT-PCR analysis; format: functional, organism-based; conditions: A/Puerto Rico/8/1934(H1N1), time hrs <=10
Summary of the method: (§2)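 Time-of-addition assay with PR8. After unabsorbed virus was removed, cells received compound during the intervals 0–2, 2–5, 5–8, 8–10 or 0–10 h, covering one replication cycle. At 10 h p.i., viral NP protein was read by western blot and viral mRNA by qRT-PCR. Three independent experiments, mean SD.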

[4] = tested on: H3N2 subtype; experiment: Antiviral activity against Influenza A virus (A/Aichi/2/1968(H3N2)) infected in dog MDCK cells assessed as reduction in virus-induced cytopathogenicity incubated for 48 hrs by microscopic analysis; format: functional, cell-based
[5] = tested on: Influenza A virus; experiment: Antiviral activity against Influenza A virus (A/Puerto Rico/8/34(H1N1)) infected in dog MDCK cells assessed as reduction in viral replication by measuring HA mRNA expression measured upto 72 hrs by qRT-PCR analysis; format: functional, organism-based; conditions: A/Puerto Rico/8/1934(H1N1), time hrs <=72
Summary of the method: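 Viral HA mRNA was measured by qRT-PCR in IAV-infected MDCK cells treated with serially diluted compound, at 24, 48 and 72 h p.i. Ribavirin served as positive control; data are mean SD.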

[6] = tested on: Influenza A virus; experiment: Antiviral activity against Influenza A virus (A/Puerto Rico/8/34(H1N1)) infected in dog MDCK cells assessed as reduction in viral replication at 40 uM measured upto 10 hrs; format: functional, organism-based; conditions: A/Puerto Rico/8/1934(H1N1), time hrs <=10; summary of the method: as §2
[7] = Selectivity index, ratio of CC50 for dog MDCK cells to IC50 for antiviral activity against Influenza A virus (A/Fort Monmouth/1/1947(H1N1)); format: toxicity; conditions: read-out: Ratio CC50/IC50
Summary of the method: (§3)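 SI = CC50/IC50, both from MTT read-outs in MDCK cells in triplicate. Cytotoxicity: 2 × 10⁴ cells/well, overnight at 37 °C with 5% CO2, then compound at 1.56–400 µM for 48 h, MTT 4 h, DMSO, A570. Antiviral: cells infected 1 h, washed, then cultured 48 h in DMEM with TPCK and two-fold serial compound dilutions.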

[8] = Cytotoxicity against human A549 cells assessed as reduction in cell viability incubated for 48 hrs by MTT assay; format: cell-based
Summary of the method: (§4)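 MDCK or A549 cells were seeded at 2 × 10⁴ per well and incubated overnight at 37 °C, 5% CO₂. Compound (1.56 to 400) was added for 48 h, followed by MTT for 4 h at 37 °C and DMSO to dissolve the formazan. Absorbance was read at 570 nm and CC₅₀ calculated.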

[9] = tested on: Influenza A virus; experiment: Antiviral activity against Influenza A virus (A/Puerto Rico/8/34(H1N1)) infected in dog MDCK cells assessed as reduction in plaque formation incubated for 48 hrs by crystal violet staining based assay; format: functional, organism-based; conditions: A/Puerto Rico/8/1934(H1N1), dose 5-40 µM
Summary of the method: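 Plaque reduction assay in PR8-infected MDCK cells across a range of compound doses. Cells were fixed with 4% paraformaldehyde and stained with crystal violet. Inhibition was scored by counting plaques.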

[10] = tested on: Influenza A virus; experiment: Antiviral activity against Influenza A virus (A/Puerto Rico/8/34(H1N1)) infected in dog MDCK cells assessed as reduction in virus-induced cytopathogenicity incubated for 48 hrs by microscopic analysis; format: functional, organism-based; conditions: A/Puerto Rico/8/1934(H1N1)
[11] = tested on: Influenza A virus; experiment: Antiviral activity against Influenza A virus (A/Puerto Rico/8/34(H1N1)) infected in dog MDCK cells assessed as reduction in viral replication by measuring NP level incubated for 24 hrs by immunofluorescence staining based Ti-Eclipse inverted fluorescence microscopic analysis; format: functional, organism-based; conditions: A/Puerto Rico/8/1934(H1N1), dose 5-40 µM
Summary of the method: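 MDCK cells were infected with PR8 at 100TCID₅₀ and treated with varied compound concentrations. At 24 h p.i. they were washed with cold PBS, fixed in 4% paraformaldehyde for 10 min and blocked in 3% BSA for 1 h at room temperature. Staining used anti-NP (1:250) overnight at 4 °C, then a FITC secondary for 1 h, with DAPI nuclear counterstain; cells were imaged by fluorescence microscopy.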

[12] = tested on: Influenza A virus; experiment: Antiviral activity against Influenza A virus (A/Puerto Rico/8/34(H1N1)) infected in dog MDCK cells assessed as reduction in viral replication by measuring NP level incubated for 24 hrs by Western blot analysis; format: functional, organism-based; conditions: A/Puerto Rico/8/1934(H1N1), dose 5-40 µM
Summary of the method: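 Two-fold serial compound dilutions were added to PR8-infected MDCK cells after virus adsorption, and cells were harvested at 24 h p.i. Equal lysate protein was run on 10% SDS-PAGE and transferred to PVDF. Blots were probed with anti-NP (1:2000) and β-actin as loading control, then an HRP secondary, with chemiluminescent detection.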

[13] = tested on: MDCK; experiment: Upregulation of IFN-beta in dog MDCK cells infected with Influenza A virus (A/Puerto Rico/8/34(H1N1)) at 40 uM incubated for 24 hrs by qRT-PCR analysis; format: functional, cell-based; conditions: Canis lupus familiaris; summary of the method: as §1
[14] = tested on: Influenza A virus; experiment: Antiviral activity against Influenza A virus (A/Fort Monmouth/1/1947(H1N1)) infected in dog MDCK cells assessed as reduction in virus-induced cytopathogenicity incubated for 48 hrs by microscopic analysis; format: functional, organism-based
[15] = Cytotoxicity against dog MDCK cells assessed as reduction in cell viability incubated for 48 hrs by MTT assay; format: cell-based, Canis lupus familiaris; summary of the method: as §4
[16] = Selectivity index, ratio of CC50 for dog MDCK cells to IC50 for antiviral activity against Influenza A virus (A/Puerto Rico/8/34(H1N1)); format: toxicity; conditions: read-out: Ratio CC50/IC50; summary of the method: as §3
[17] = tested on: Influenza A virus; experiment: Antiviral activity against Influenza A virus 690 (H3) infected in dog MDCK cells assessed as reduction in virus-induced cytopathogenicity incubated for 48 hrs by microscopic analysis; format: functional, organism-based
[18] = tested on: MDCK; experiment: Downregulation of NOX1 in dog MDCK cells infected with Influenza A virus (A/Puerto Rico/8/34(H1N1)) at 40 uM incubated for 24 hrs by qRT-PCR analysis; format: functional, cell-based; conditions: Canis lupus familiaris; summary of the method: as §1
[19] = Selectivity index, ratio of CC50 for dog MDCK cells to IC50 for antiviral activity against Influenza A virus 690 (H3); format: toxicity; conditions: read-out: Ratio CC50/IC50; summary of the method: as §3
[20] = tested on: Influenza A virus; experiment: Antiviral activity against Influenza A virus (A/Puerto Rico/8/34(H1N1)) infected in dog MDCK cells assessed as reduction in viral replication by measuring NP expression at 40 uM measured upto 10 hrs by Western blot analysis; format: functional, organism-based; conditions: A/Puerto Rico/8/1934(H1N1), time hrs <=10; summary of the method: as §2
[21] = Selectivity index, ratio of CC50 for dog MDCK cells to IC50 for antiviral activity against Influenza A virus (A/Aichi/2/1968(H3N2)); format: toxicity; conditions: read-out: Ratio CC50/IC50; summary of the method: as §3

CCOC(=O)C1=C(Nc2ccc(C(F)(F)F)cc2)C(=O)N(c2ccc(C(F)(F)F)cc2)C1c1ccccc1 (stereo not given)
Activity [1]: Active | Activity [2]: Active | Activity [3]: Active | IC50 [4]: 5.26 µM | Activity [5]: Active | Activity [6]: Active | selectivity ratio [7]: > 112 | CC50 at 48 h [8]: > 400 µM | Activity [9]: Dose-dependent effect | IC50 [10]: 3.11 µM | Activity [11]: Dose-dependent effect | Activity [12]: Dose-dependent effect | Activity [13]: Active | IC50 [14]: 3.58 µM | CC50 at 48 h [15]: > 400 µM | selectivity ratio [16]: > 129 | IC50 [17]: 7.13 µM | Activity [18]: Active | selectivity ratio [19]: > 56.1 | Activity [20]: Active | selectivity ratio [21]: > 76

CCOC(=O)C1=C(Nc2ccc(C(F)(F)F)cc2)C(=O)N(c2ccc(C(F)(F)F)cc2)C1c1cccc([N+](=O)[O-])c1 (stereo not given)
IC50 [10]: > 400 µM

COC(=O)C1=C(Nc2ccc(C(F)(F)F)cc2)C(=O)N(c2ccc(C(F)(F)F)cc2)C1c1ccccc1 (stereo not given)
IC50 [10]: 11.9 µM

CCOC(=O)C1=C(Nc2ccc(C(F)(F)F)cc2)C(=O)N(c2ccc(C(F)(F)F)cc2)C1c1cccc(C(F)(F)F)c1 (stereo not given)
IC50 [10]: 11.8 µM

CCOC(=O)C1=C(Nc2ccc(C(F)(F)F)cc2)C(=O)N(c2ccc(C(F)(F)F)cc2)C1
IC50 [10]: 222 µM

CCOC(=O)C1=C(Nc2ccc(C(F)(F)F)cc2)C(=O)N(c2ccc(C(F)(F)F)cc2)C1c1ccc(C(C)(C)C)cc1 (stereo not given)
IC50 [10]: > 400 µM

CCOC(=O)C1=C(Nc2ccc(C(F)(F)F)cc2)C(=O)N(c2ccc(C(F)(F)F)cc2)C1c1cccc2ccccc12 (stereo not given)
IC50 [10]: 11.8 µM

CCOC(=O)C1=C(Nc2ccc(C(F)(F)F)cc2)C(=O)N(c2ccc(C(F)(F)F)cc2)C1c1ccc(C(F)(F)F)cc1 (stereo not given)
IC50 [10]: 67.2 µM

COC(=O)C1=C(Nc2cccc(C(F)(F)F)c2)C(=O)N(c2cccc(C(F)(F)F)c2)C1c1ccccc1 (stereo not given)
IC50 [10]: 16.1 µM

CCOC(=O)C1=C(Nc2ccc(C(F)(F)F)cc2)C(=O)N(c2ccc(C(F)(F)F)cc2)C1c1ccc(C)cc1 (stereo not given)
IC50 [10]: 68.5 µM

CCOC(=O)C1=C(Nc2ccc(C(F)(F)F)cc2)C(=O)N(c2ccc(C(F)(F)F)cc2)C1c1ccc(Cl)cc1 (stereo not given)
IC50 [10]: > 400 µM

CCOC(=O)C1=C(Nc2ccc(C(C)(C)C)cc2)C(=O)N(c2ccc(C(C)(C)C)cc2)C1c1ccccc1 (stereo not given)
IC50 [10]: > 400 µM

CCOC(=O)C1=C(Nc2cccc(C(F)(F)F)c2)C(=O)N(c2cccc(C(F)(F)F)c2)C1c1ccccc1 (stereo not given)
IC50 [10]: 30.9 µM

CCOC(=O)C1=C(Nc2ccc(OC)cc2)C(=O)N(c2ccc(OC)cc2)C1c1ccccc1 (stereo not given)
IC50 [10]: > 400 µM

CCOC(=O)C1=C(Nc2ccc(C(F)(F)F)cc2)C(=O)N(c2ccc(C(F)(F)F)cc2)C1c1ccc(OC(F)(F)F)cc1 (stereo not given)
IC50 [10]: 128 µM

CCOC(=O)C1=C(Nc2cccc(Cl)c2)C(=O)N(c2cccc(Cl)c2)C1c1ccccc1 (stereo not given)
IC50 [10]: 6.91 µM

CCOC(=O)C1=C(Nc2ccc(Oc3ccccc3)cc2)C(=O)N(c2ccc(Oc3ccccc3)cc2)C1c1ccccc1 (stereo not given)
IC50 [10]: > 400 µM

CCOC(=O)C1=C(Nc2ccc(C(F)(F)F)cc2)C(=O)N(c2ccc(C(F)(F)F)cc2)C1c1cccc(OC)c1 (stereo not given)
IC50 [10]: 9.23 µM

NC(=O)c1ncn([C@@H]2O[C@H](CO)[C@@H](O)[C@H]2O)n1 [RIBAVIRIN]
IC50 [10]: 2.84 µM

CCOC(=O)C1=C(Nc2ccc(C(C)C)cc2)C(=O)N(c2ccc(C(C)C)cc2)C1c1ccccc1 (stereo not given)
IC50 [10]: > 400 µM

CCOC(=O)C1=C(Nc2ccc(C(F)(F)F)cc2)C(=O)N(c2ccc(C(F)(F)F)cc2)C1c1ccc(F)cc1 (stereo not given)
IC50 [10]: 7.63 µM

CCOC(=O)C1=C(Nc2ccc(Cl)cc2)C(=O)N(c2ccc(Cl)cc2)C1c1ccccc1 (stereo not given)
IC50 [10]: > 400 µM

CCOC(=O)C1=C(Nc2ccc(Br)cc2)C(=O)N(c2ccc(Br)cc2)C1c1ccccc1 (stereo not given)
IC50 [10]: > 400 µM

CCOC(=O)C1=C(NC2CCCCC2)C(=O)N(C2CCCCC2)C1c1ccccc1 (stereo not given)
IC50 [10]: > 400 µM

CCOC(=O)C1=C(Nc2ccc(C(F)(F)F)cc2)C(=O)N(c2ccc(C(F)(F)F)cc2)C1c1ccc(C#N)cc1 (stereo not given)
IC50 [10]: > 400 µM

CCOC(=O)C1=C(Nc2ccccc2)C(=O)N(c2ccccc2)C1c1ccccc1 (stereo not given)
IC50 [10]: > 400 µM

CCOC(=O)C1=C(Nc2ccc(C(F)(F)F)cc2)C(=O)N(c2ccc(C(F)(F)F)cc2)C1c1ccc(Br)s1 (stereo not given)
IC50 [10]: > 400 µM

CCOC(=O)C1=C(Nc2ccc(C(F)(F)F)cc2)C(=O)N(c2ccc(C(F)(F)F)cc2)C1c1ccc([N+](=O)[O-])cc1 (stereo not given)
IC50 [10]: > 400 µM

CCOC(=O)C1=C(Nc2ccc(C(F)(F)F)cc2)C(=O)N(c2ccc(C(F)(F)F)cc2)C1c1ccc(Br)cc1 (stereo not given)
IC50 [10]: > 400 µM

CCOC(=O)C1=C(Nc2ccc(C)cc2)C(=O)N(c2ccc(C)cc2)C1c1ccccc1 (stereo not given)
IC50 [10]: 19 µM
